Results as given in PubChem BioAssay.
Results filed as inconclusive are left out.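 The calls were made as follows, unless noted: active = cell viability at or below a set limit in both duplicate runs, the limit being the all-compound median minus 4 SD (cut at about 23% in these data, passing the limit was not always enough); inconclusive = no clear call, values can overlap the other calls; inactive = the rest.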

How the values were obtained:
[1] = S. cerevisiae growth inhibition in permissive medium (OD615), pilot counter-assay for S. cerevisiae lifespan shortening project, permissive growth control (AID 705;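 active = growth inhibition above 25% in both replicates, a cutoff set 3 SD above the mean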); conditions: OD615, 24 h, at 10 µM, hits give high values
How it was run: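 assay system = Saccharomyces cerevisiae strain carrying genetically modified DeaD replicative-lifespan system | medium = SC raffinose/galactose permissive medium | dosing = 10 µM single dose, 0.25% DMSO | schedule = 24 h compound exposure at 30 °C after 4 h pre-growth | measured by = OD at 615 nm | read-out basis = growth inhibition from lowered OD615 after 24 h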

[2] = S. cerevisiae growth inhibition in restrictive medium, OD615, pilot screen, restrictive growth control, yeast lifespan reduction project (AID 706;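 active = growth inhibition above a set limit, 3 SD over mean compound inhibition, in both replicates, cut at about 43% in these data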;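 also: modified DeaD lifespan yeast strain shifted to restrictive glucose medium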); conditions: OD615, 48 h, at 10 µM, hits give high values
How it was run: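 Buffer or medium: CSMM-D glucose medium. Material: genetically modified Saccharomyces cerevisiae, DeaD replicative lifespan assay strain. Times: 48 h compound exposure at 30 °C. Measured by: optical density at 615 nm.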

[3] = doxorubicin toxicity protection in MRP-1 cells – H69AR cells, CellTiter-Glo, duplicate, MRP-1 activator project, pilot screen (AID 807;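 active = viability increase at or above a cutoff of the median across tested compounds plus 3 SD, cut at about 8.5% in these data, passing the limit was not always enough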;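 also: compound pretreatment 18-22 h then 72 h combined with doxorubicin; 0% = doxorubicin alone and 100% = vehicle without doxorubicin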); conditions: H69AR viability with doxorubicin, CellTiter-Glo luminescence; at 10 µM; hits give high values
[4] = viability of HCT116 without oncogenic beta-catenin – human colon tumor cells, pilot screen (AID 823); conditions: HCT116 beta-catenin knockout viability, CellTiter-Glo, 60 h; at 10 µM; hits give low values;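 also: 0% = wells killed by 20 µM Hyamine and 100% = untreated DMSO cell wells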
[5] = viability of PTEN-null HCT116 cells – cell-based, HCT116 clonal line, CellTiter-Glo, pilot screen (AID 824;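 active = viability at or below 27.92% in each of two runs, the all-compound median minus 4 SD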;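 also: 0% = 20 µM Hyamine control and 100% = vehicle cell control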); conditions: HCT116 PTEN-deleted viability, 60 h, at 10 µM, hits give low values
[6] = RAM pathway blockade in budding yeast – dse1pr::URA3 reporter, 5-FOA selection, pilot screen (AID 869;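 active = inhibition over a set limit, the all-compound mean plus 3 SD, in both replicate runs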;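 also: 0% = DMSO wells with no growth and 100% = 10 µM 1-NA-PP1 with full growth; RAM network block rescues cells from 5-FOA so hits raise OD615 growth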); conditions: S. cerevisiae dse1pr::URA3 5-FOA growth, OD615, 2 d; at 10 µM; hits give high values; strain carries analog-sensitive mutant Cbk1 kinase
[7] = RAM signaling pathway blockade in yeast – S. cerevisiae, Pdr1DBD-CYC8 efflux-inhibited sensitized strain, primary screen (AID 1298;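 active = RAM network inhibition above 8.4% in each of two replicates, 3 SD over the compound average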;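 also: 0% = DMSO untreated cells without growth and 100% = 10 µM 1-NA-PP1 full growth; higher means more yeast growth rescued from 5-FOA killing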); conditions: S. cerevisiae cbk1-as DSE1-URA3 strain, 5-FOA growth OD615, 2 d; at 50 µM; hits give high values

O=C1CCC(=O)N1c1cccc(-c2nc3ccccc3o2)c1
inactive: growth inhibition [1] -7.93% | growth inhibition [2] -2.65% | viability increase [3] 0.42% | viability [4] 106% | viability [5] 105% | inhibition [6] -0.245% | RAM network inhibition [7] 4.59%

Cc1sc2ncnc(NCCCO)c2c1C
inactive: growth inhibition [1] -16.1% | growth inhibition [2] -8.24% | viability increase [3] -1.72% | viability [4] 103% | viability [5] 90.5% | inhibition [6] 0.945% | RAM network inhibition [7] 5.49%

COc1ccc(Cl)cc1N1C(=O)C2CCCN2C1c1ccccc1F (stereo not drawn)
inactive: growth inhibition [1] 2.31% | growth inhibition [2] -4.76% | viability increase [3] -3.84% | viability [4] 93% | viability [5] 95.1% | inhibition [6] 1.41% | RAM network inhibition [7] 1.3%

O=C1CCC(=O)N1CNc1cccnc1
inactive: growth inhibition [1] -7.25% | growth inhibition [2] -12.2% | viability increase [3] -0.41% | viability [4] 95.3% | viability [5] 103% | inhibition [6] 0.34% | RAM network inhibition [7] 5.5%

COc1ccc(-c2nc(C(N)=O)c3[nH]c(=O)n(-c4cccc(C)c4)c3n2)c(OC)c1
inactive: growth inhibition [1] -10.8% | growth inhibition [2] -14.3% | viability increase [3] -5.41% | viability [4] 81.6% | viability [5] 74.3% | inhibition [6] 3.42% | RAM network inhibition [7] 5.6%

Cc1nc2sc(C(c3ccc(C(C)C)cc3)N3CCN(CCO)CC3)c(O)n2n1 (stereo not drawn)
inactive: growth inhibition [1] -9.91% | growth inhibition [2] -9.61% | viability increase [3] -0.75% | viability [4] 97% | viability [5] 98.1% | inhibition [6] 1.58% | RAM network inhibition [7] 2.77%

O=C(Nc1ccc(S(=O)(=O)N2CCCCCC2)cc1)c1ccc(Br)o1
inactive: growth inhibition [1] -4.67% | growth inhibition [2] 0.21% | viability increase [3] -3.03% | viability [4] 69.6% | viability [5] 59.7% | inhibition [6] 2.62% | RAM network inhibition [7] 5.05%

CCC(Cc1ccccc1)NC(=O)CN1C(=O)CSc2ncccc21 (stereo not drawn)
inactive: growth inhibition [1] -2.26% | growth inhibition [2] -14.6% | viability increase [3] -2.81% | viability [4] 85% | viability [5] 75.7% | inhibition [6] 0.665% | RAM network inhibition [7] -0.97%

O=C(O)CCCC(=O)NCCCc1ccccc1
inactive: growth inhibition [1] -6.08% | growth inhibition [2] 3.99% | viability increase [3] -2.85% | viability [4] 98.5% | viability [5] 89.8% | inhibition [6] 1.02% | RAM network inhibition [7] 2.45%

Cc1ccc(C)c(NC(=O)CSc2nnc(-c3ccccc3)n2N)c1
inactive: growth inhibition [1] -4.36% | growth inhibition [2] -8.22% | viability increase [3] -1.93% | viability [4] 109% | viability [5] 90.1% | inhibition [6] 1.5% | RAM network inhibition [7] 3.95%

Cc1ccc(-n2ncc3c(NCCCN4CCOCC4)ncnc32)c(C)c1
inactive: growth inhibition [1] -6.19% | growth inhibition [2] 6.86% | viability increase [3] -1.79% | viability [4] 96.1% | viability [5] 93.9% | inhibition [6] 2.75% | RAM network inhibition [7] 0.42%

CCc1nnc(NC(=O)c2ccc(S(=O)(=O)N(CCOC)CCOC)cc2)s1
inactive: growth inhibition [1] -9.86% | growth inhibition [2] -3% | viability increase [3] 3.39% | viability [4] 115% | viability [5] 107% | inhibition [6] 0.77% | RAM network inhibition [7] 1.29%

O=C(O)CSC1c2ccccc2C(=O)N1Cc1ccccc1 (stereo not drawn)
inactive: growth inhibition [1] -13.6% | growth inhibition [2] -2.05% | viability increase [3] 2.07% | viability [4] 94.4% | viability [5] 93.7% | inhibition [6] 0.06% | RAM network inhibition [7] 0.3%

Cn1c(NCc2ccccc2Cl)nc2ccccc21
inactive: growth inhibition [1] -5.4% | growth inhibition [2] -11.6% | viability increase [3] 0.98% | viability [4] 97.5% | viability [5] 92.8% | inhibition [6] 0.3% | RAM network inhibition [7] 1.78%

O=C(Nc1scc(-c2cccs2)c1C(=O)O)c1cccs1
inactive: growth inhibition [1] -11.8% | growth inhibition [2] -9.07% | viability increase [3] 3.64% | viability [4] 103% | viability [5] 105% | inhibition [6] 1.41% | RAM network inhibition [7] 0.42%

CC(C)(C)n1nc2c(c1NC(=O)c1ccccc1F)CS(=O)C2 (stereo not drawn)
inactive: growth inhibition [1] 1.35% | growth inhibition [2] 0.655% | viability increase [3] 0.62% | viability [4] 101% | viability [5] 101% | inhibition [6] 1.66% | RAM network inhibition [7] 1.67%

N#CCCN1CCN(S(=O)(=O)c2ccc(S(=O)(=O)NC3CC3)cc2)CC1
inactive: growth inhibition [1] -10.4% | growth inhibition [2] -5.2% | viability increase [3] 0.24% | viability [4] 103% | viability [5] 99.6% | inhibition [6] 0.68% | RAM network inhibition [7] 3.16%

Cc1cc(Nc2cccc(F)c2)n2ncnc2n1
inactive: growth inhibition [1] -0.15% | growth inhibition [2] 12.3% | viability increase [3] 0% | viability [4] 101% | viability [5] 106% | inhibition [6] 1.23% | RAM network inhibition [7] 0.16%

Cc1sc2nc(SCC(=O)N3CCOCC3)[nH]c(=O)c2c1C
inactive: growth inhibition [1] -1.58% | growth inhibition [2] -1.96% | viability increase [3] -1.93% | viability [4] 105% | viability [5] 92.2% | inhibition [6] 1.8% | RAM network inhibition [7] 2.17%

COc1ccc(CCNC(=O)CC2Oc3ccc(Cl)cc3NC2=O)cc1OC (stereo not drawn)
inactive: growth inhibition [1] -0.31% | growth inhibition [2] -7.26% | viability increase [3] -0.06% | viability [4] 96.2% | viability [5] 97.6% | inhibition [6] 1.17% | RAM network inhibition [7] 5.03%

O=C(Cn1cc2c(n1)CCCC2)NCc1cccs1
inactive: growth inhibition [1] -4.03% | growth inhibition [2] -3.48% | viability increase [3] -0.37% | viability [4] 105% | viability [5] 93% | inhibition [6] 1.2% | RAM network inhibition [7] 0.81%

O=C(NCCCN1CCOCC1)c1ccc(CS(=O)(=O)c2ccc(Br)cc2)o1
inactive: growth inhibition [1] -9.31% | growth inhibition [2] -11% | viability increase [3] -0.56% | viability [4] 99.8% | viability [5] 96.2% | inhibition [6] 2.23% | RAM network inhibition [7] 3.6%

CSC1=NCCN1C(=O)Cc1ccc(Cl)cc1
inactive: growth inhibition [1] 1.21% | growth inhibition [2] -7% | viability increase [3] 4.4% | viability [4] 108% | viability [5] 96.7% | inhibition [6] 0.105% | RAM network inhibition [7] -0.15%

CC1(C)Cc2ccccc2-c2nc(NCCO)n(-c3ccccc3)c(=O)c21
inactive: growth inhibition [1] -7.5% | growth inhibition [2] -15.2% | viability increase [3] -2.92% | viability [4] 84.8% | viability [5] 83% | inhibition [6] -0.14% | RAM network inhibition [7] 3.93%
